Assay results from ChEMBL document CHEMBL4400568, “The design of 1,4-naphthoquinone derivatives and mechanisms underlying apoptosis induction through ROS-dependent MAPK/Akt/STAT3 pathways in human lung cancer cells” (Bioorg Med Chem, 2019).
Activity calls are given as the source filed them. The rule behind the calls is not given here.

What was measured:
A549 [1] = assay: Induction of apoptosis in human A549 cells assessed as early apoptotic cells at 3 uM after 3 hrs by Annexin V-FITC/propidium iodide staining-based flow cytometric analysis (reference value: 2.73%); assay type: functional
A549 [2] = assay: Modulation of ERK in human A549 cells assessed as decrease in STAT3 phosphorylation measured after 24 hrs in presence of ERK inhibitor FR180204 by Western blot analysis; assay type: cell-based
[3] = Cytotoxicity against human QSG7701 cells assessed as reduction in cell viability after 24 hrs by MTT assay; assay type: cell-based
Outline: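 Log-phase cells seeded at 1 × 10⁴ per well. Lung cancer lines (A549, NCI-H23, NCI-H460) and normal lines (IMR-90, QSG-7701, HEK-293A) each exposed to 1, 3, 10, 30 and 100 μM for 24 h. MTT (5 mg/mL stock) added for 2 h at 37°C, formazan dissolved in DMSO, absorbance read at 490 nm. Three independent experiments, mean ± SD.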

A549 [4] = assay: Induction of apoptosis in human A549 cells assessed as early apoptotic cells at 3 uM in presence of NAC by Annexin V-FITC/propidium iodide staining-based flow cytometric analysis (reference value: 5.31%); assay type: functional
A549 [5] = assay: Induction of apoptosis in human A549 cells assessed as late apoptotic cells at 3 uM after 6 hrs by Annexin V-FITC/propidium iodide staining-based flow cytometric analysis (reference value: 4.52%); assay type: functional
A549 [6] = assay: Induction of apoptosis in human A549 cells assessed as increase in cleaved caspase-3 expression at 3 uM by Western blot analysis; assay type: functional, cell-based; details: TDE = time-dependent effect
Outline: (§1)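 A549 cells exposed to 3 μM for 3, 6, 12 or 24 h; where NAC is used, 10 mM NAC is added 30 min before 24 h treatment. Lysate protein (30 μg) is run on 12% SDS-PAGE, blotted to nitrocellulose, blocked in 5% milk, primary antibody overnight at 4°C, then HRP anti-IgG. β-actin loading control; densitometry; three independent experiments, mean ± SD.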

A549 [7] = assay: Inhibition of ERK in human A549 cells assessed as decrease in STAT3 phosphorylation at 3 uM after 24 hrs in presence of NAC by Western blot analysis; assay type: cell-based
Outline: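 A549 cells pretreated with 10 mM NAC for 30 min, then exposed to compound for 24 h. Lysate protein (30 μg) resolved on 12% SDS-PAGE and transferred to nitrocellulose. Probed with primary antibodies overnight at 4°C, then HRP secondary. Band densities from three independent experiments, mean ± SD.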

A549 [8] = assay: Cell cycle arrest in human A549 cells assessed as accumulation of cells at G2 phase at 3 uM after 12 hrs by propidium iodide staining-based flow cytometric analysis (reference value: 24.02%); assay type: functional
A549 [9] = assay: Cell cycle arrest in human A549 cells assessed as accumulation of cells at G1 phase at 3 uM by propidium iodide staining-based flow cytometric analysis; assay type: functional; details: TDE = time-dependent effect
A549 [10] = assay: Induction of apoptosis in human A549 cells assessed as increase in cleaved PARP at 3 uM measured after 24 hrs in presence of NAC by Western blot analysis; assay type: functional, cell-based; outline: as §1
A549 [11] = assay: Induction of apoptosis in human A549 cells assessed as late apoptotic cells at 3 uM in presence of NAC by Annexin V-FITC/propidium iodide staining-based flow cytometric analysis (reference value: 0.22%); assay type: functional
A549 [12] = assay: Inhibition of ERK in human A549 cells assessed as decrease in STAT3 phosphorylation at 3 uM after 3 to 24 hrs by Western blot analysis; assay type: cell-based
Outline: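 A549 cells exposed to 3 μM for 3, 6, 12 or 24 h. Lysate protein (30 μg) run on 12% SDS-PAGE and blotted to nitrocellulose. Membranes blocked in 5% skim milk, primary antibodies at 4°C overnight, then HRP anti-IgG secondary for 1 h at room temperature. β-actin was the internal control. Bands quantified by densitometry; three independent experiments, mean ± SD.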

[13] = molecular target: MAP kinase p38 (Homo sapiens) (UniProt O15264+Q15759+Q16539+P53778); assay: Modulation of p38 MAPK in human A549 cells assessed as reduction in STAT3 phosphorylation measured after 24 hrs in presence of p38 inhibitor SB203580 by Western blot analysis; assay type: cell-based
Outline: (§2)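 A549 cells pre-incubated for 30 min with 12.1 μM kinase inhibitor: SB203580 (p38), SP600125 (JNK), FR180204 (ERK) or LY10249 (Akt). Compound treatment followed for 24 h. Lysates (30 μg protein) analysed by 12% SDS-PAGE and nitrocellulose immunoblot with HRP detection. Three independent experiments, mean ± SD.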

A549 [14] = assay: Induction of apoptosis in human A549 cells assessed as late apoptotic cells at 3 uM after 12 hrs by Annexin V-FITC/propidium iodide staining-based flow cytometric analysis (reference value: 4.52%); assay type: functional
A549 [15] = assay: Cell cycle arrest in human A549 cells assessed as increase in p27 levels at 3 uM by Western blot analysis; assay type: functional, cell-based; details: TDE = time-dependent effect; outline: as §1
A549 [16] = assay: Induction of ROS generation in human A549 cells assessed as intracellular ROS level at 3 uM after 12 hrs by DCFH-DA staining-based flow cytometric analysis (reference value: 51.8%); assay type: functional
Outline: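 A549 cells loaded with DCFH-DA (10 μM per legend) for 30 min, then exposed to 3 μM at 37°C for 3, 6, 12 or 24 h. After two PBS washes, intracellular fluorescence is quantified by flow cytometry. Three independent experiments, mean ± SD.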

[17] = molecular target: RAC-alpha serine/threonine-protein kinase (Homo sapiens) (UniProt P31749); assay: Modulation of AKT in human A549 cells assessed as decrease in CDK6 levels measured after 24 hrs in presence of Akt inhibitor-LY10249 by Western blot analysis; assay type: cell-based; outline: as §2
A549 [18] = assay: Induction of apoptosis in human A549 cells assessed as nuclear condensation at 3 uM by Annexin V-FITC/propidium iodide staining-based flow cytometric analysis; assay type: functional, cell-based; details: TDE = time-dependent effect
Outline: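 A549 cells seeded at 1 × 10⁵ cells/well, exposed to 3 μM for 3, 6, 12 and 24 h. Then incubated in binding buffer and stained with Annexin V-FITC and PI for 20 min in the dark. Apoptotic cells were scored by fluorescence microscopy and flow cytometry. Three independent experiments, mean ± SD.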

Sequence of RAC-alpha serine/threonine-protein kinase (Homo sapiens) (P31749 whole entry): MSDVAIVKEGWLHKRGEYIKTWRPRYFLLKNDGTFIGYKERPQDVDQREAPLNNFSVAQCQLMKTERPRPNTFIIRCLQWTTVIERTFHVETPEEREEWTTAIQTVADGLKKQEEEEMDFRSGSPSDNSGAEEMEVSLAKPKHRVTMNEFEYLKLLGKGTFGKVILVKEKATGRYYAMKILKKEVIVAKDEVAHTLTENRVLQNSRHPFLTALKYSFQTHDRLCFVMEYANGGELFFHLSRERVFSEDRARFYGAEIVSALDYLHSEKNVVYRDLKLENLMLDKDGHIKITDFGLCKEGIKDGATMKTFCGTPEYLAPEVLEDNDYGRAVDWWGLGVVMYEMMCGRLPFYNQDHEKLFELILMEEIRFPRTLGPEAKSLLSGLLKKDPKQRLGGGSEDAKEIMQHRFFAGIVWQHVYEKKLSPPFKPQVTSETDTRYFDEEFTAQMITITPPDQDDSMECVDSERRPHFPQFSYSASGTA

Activity [13] | Activity [17] | SMILES | Activity (A549 [1]) [%] | Activity (A549 [2]) | Activity [3] | Activity (A549 [4]) [%] | Activity (A549 [5]) [%] | Activity (A549 [6]) | inhibition (A549 [7]) | Activity (A549 [8]) [%] | Activity (A549 [9]) | Activity (A549 [10]) | Activity (A549 [11]) [%] | inhibition (A549 [12]) | Activity (A549 [14]) [%] | Activity (A549 [15]) | Activity (A549 [16]) [%] | Activity (A549 [18])
inactive | Active | CCCS(=O)(=O)C12OC1C(=O)c1c(OC)ccc(OC)c1C2=O (stereo unspecified) | 13.29 | Active | Non-Toxic | 17.94 | 7.11 | Tde | inactive | 17.49 | Tde | inactive | 2.67 | Active | 0.2 | Tde | 68.59 | Tde
inactive | Active | CCCCCCCCCS(=O)(=O)C12OC1C(=O)c1c(OC)ccc(OC)c1C2=O (stereo unspecified) | 8.15 | Active | Non-Toxic | 15.06 | 6.43 | Tde | inactive | 20.99 | Tde | inactive | 3.03 | Active | 7.87 | Tde | 62.75 | Tde
